Results taken from ChEMBL document CHEMBL1144027, “Synthesis and antimycobacterial evaluation of newer 1-cyclopropyl-1,4-dihydro-6-fluoro-7-(substituted secondary amino)-8-methoxy-5-(sub)-4-oxoquinoline-3-carboxylic acids” (Bioorg Med Chem, 2008).
pIC50: −log10 of the molar value. Values after ≈ are worked out from the molar mass of the structure shown.

Assays:
[1] = test system: Mycobacterium tuberculosis; assay: Antimycobacterial activity against Mycobacterium tuberculosis H37Rv by agar dilution method; format: functional
Summary of the method: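 Agar dilution MIC on Middlebrook 7H11 agar with OADC, following the NCCLS-recommended approach, run in duplicate. The MDR clinical isolate was resistant to isoniazid, rifampicin, ethambutol and ofloxacin.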

[2] = test system: Vero; assay: Cytotoxicity against african green monkey Vero cells after 72 hrs by MTT assay; format: cell-based; settings: Chlorocebus sabaeus
Summary of the method: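 Mammalian Vero cells exposed to compounds at 62.5 µg/ml for 72 h; viability read by cellular conversion of MTT to formazan (Cell Titer 96 non-radioactive proliferation assay).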

[3] = test system: Mycolicibacterium smegmatis; assay: Antimycobacterial activity against Mycobacterium smegmatis MC2 by agar dilution method; format: functional
Summary of the method: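 Agar dilution in Middlebrook 7H11 agar with OADC, run along NCCLS-recommended lines; M. smegmatis ATCC 14468 (MC2); MIC determined in duplicate.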

[4] = target: DNA gyrase subunit B (Mycobacterium smegmatis (strain ATCC 700084 / mc(2)155), UniProt A0QNE0); assay: Inhibition of Mycobacterium smegmatis MC2 DNA gyrase GyrB ATPase supercoiling activity; design: species or system Mycolicibacterium smegmatis
Summary of the method: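 Gyrase purified from M. smegmatis MC2 cells; compounds in DMSO pre-incubated with enzyme, then 400 ng relaxed pUC18 added in 35 mM Tris-HCl pH 7.5, 5 mM MgCl2, 25 mM K glutamate, 2 mM spermidine, 2 mM ATP, BSA, tRNA, 5% glycerol; 30 min; heat-stopped 65 °C 15 min; agarose gel, ethidium bromide staining; ciprofloxacin 10 µg/ml and 5% DMSO controls.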

[5] = test system: Mus musculus; assay: Phototoxicity in Swiss albino mouse assessed as erythema incidence at 140 mg/kg, po after 24 hrs of irradiation; format: organism-based; design: dose 140 mg/kg, route oral; settings: in vivo
Summary of the method: (§1)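 Female Swiss albino mice (~2 months, 20-25 g), fasted ≥18 h, single 140 mg/kg oral gavage dose; groups of 6 (compound, lomefloxacin HCl 140 mg/kg, 0.5% carboxymethylcellulose vehicle 10 ml/kg); UV irradiation 4 h (~18 J/cm²) right after dosing; both ears scored for erythema, oedema, thickness pre-dose, at end of irradiation, and ~24-96 h; thickness given as mean of both ears ± SEM.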

[6] = test system: Mus musculus; assay: Phototoxicity in Swiss albino mouse assessed as ear thickness at 140 mg/kg, po after 72 hrs of irradiation; format: organism-based; design: dose 140 mg/kg, route oral; settings: in vivo; summary of the method: as §1
[7] = test system: Mus musculus; assay: Phototoxicity in Swiss albino mouse assessed as ear thickness at 140 mg/kg, po after 4 hrs of irradiation; format: organism-based; design: dose 140 mg/kg, route oral; settings: in vivo; summary of the method: as §1
[8] = test system: Mus musculus; assay: Phototoxicity in Swiss albino mouse assessed as erythema incidence at 140 mg/kg, po after 96 hrs of irradiation; format: organism-based; design: dose 140 mg/kg, route oral; settings: in vivo; summary of the method: as §1
[9] = test system: Mus musculus; assay: Phototoxicity in Swiss albino mouse assessed as ear thickness at 140 mg/kg, po after 24 hrs of irradiation; format: organism-based; design: dose 140 mg/kg, route oral; settings: in vivo; summary of the method: as §1
[10] = test system: Mus musculus; assay: Phototoxicity in Swiss albino mouse assessed as ear thickness at 140 mg/kg, po after 96 hrs of irradiation; format: organism-based; design: dose 140 mg/kg, route oral; settings: in vivo; summary of the method: as §1
[11] = test system: Mus musculus; assay: (§2) Phototoxicity in Swiss albino mouse assessed as erythema incidence at 140 mg/kg, po after 48 hrs of irradiation; format: organism-based; design: dose 140 mg/kg, route oral; settings: in vivo; summary of the method: as §1
[12] = test system: Mus musculus; assay: as §2; format: organism-based; design: dose 140 mg/kg, route oral; settings: in vivo; summary of the method: as §1; remark: listed apart in the source
[13] = test system: Mus musculus; assay: Phototoxicity in Swiss albino mouse assessed as ear thickness at 140 mg/kg, po after 48 hrs of irradiation; format: organism-based; design: dose 140 mg/kg, route oral; settings: in vivo; summary of the method: as §1
[14] = test system: Mycobacterium tuberculosis; assay: Antimycobacterial activity against Mycobacterium tuberculosis ATCC 35801 infected in CD1 mouse assessed as bacterial load in spleen at 50 mg/kg, ip after 10 days; format: functional; settings: route intraperitoneal
Summary of the method: (§3)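 Female CD-1 mice, 6 weeks old, six per group, infected IV via caudal vein with ~10⁷ viable organisms. Intraperitoneal treatment started 10 days after inoculation and ran 10 days. At 35 days post-infection, spleens and right lungs were homogenised and serially 10-fold diluted onto 7H10 agar, incubated 4 weeks at 37 °C in ambient air. CFU compared with vehicle-treated controls.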

[15] = test system: Mycobacterium tuberculosis; assay: Antimycobacterial activity against Mycobacterium tuberculosis ATCC 35801 infected in CD1 mouse assessed as bacterial load in lungs at 50 mg/kg, ip after 10 days; format: functional; settings: route intraperitoneal; summary of the method: as §3
[16] = test system: Mus musculus; assay: Phototoxicity in Swiss albino mouse assessed as erythema incidence at 140 mg/kg, po after 4 hrs of irradiation; format: organism-based; design: dose 140 mg/kg, route oral; settings: in vivo; summary of the method: as §1

DNA gyrase subunit B (Mycobacterium smegmatis (strain ATCC 700084 / mc(2)155), UniProt A0QNE0), sequence (A0QNE0 whole entry): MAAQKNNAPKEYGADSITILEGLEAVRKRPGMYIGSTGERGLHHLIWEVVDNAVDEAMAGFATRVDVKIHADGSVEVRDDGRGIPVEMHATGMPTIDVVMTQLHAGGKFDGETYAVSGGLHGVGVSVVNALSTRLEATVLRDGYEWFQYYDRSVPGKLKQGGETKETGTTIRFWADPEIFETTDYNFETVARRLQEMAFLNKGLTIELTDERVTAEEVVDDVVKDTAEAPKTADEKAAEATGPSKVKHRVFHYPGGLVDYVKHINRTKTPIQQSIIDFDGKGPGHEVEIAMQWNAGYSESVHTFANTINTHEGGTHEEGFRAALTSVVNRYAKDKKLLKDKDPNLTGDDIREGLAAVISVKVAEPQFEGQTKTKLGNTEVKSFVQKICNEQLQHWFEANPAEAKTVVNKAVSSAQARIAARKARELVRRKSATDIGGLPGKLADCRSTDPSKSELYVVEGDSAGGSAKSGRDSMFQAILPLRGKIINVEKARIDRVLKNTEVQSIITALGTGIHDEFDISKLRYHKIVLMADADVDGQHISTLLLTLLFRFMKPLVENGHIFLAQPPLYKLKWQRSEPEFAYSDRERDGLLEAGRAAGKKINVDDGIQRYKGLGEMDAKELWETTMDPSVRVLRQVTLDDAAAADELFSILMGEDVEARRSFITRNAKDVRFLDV

Structure (SMILES) | MIC [1] | pIC50 [2] | MIC [3] | pIC50 [4] | other results
COc1c(N2CCN(C)C(c3ccccc3)C2)c(F)c([N+](=O)[O-])c2c(=O)c(C(=O)O)cn(C3CC3)c12 (centres undefined) | 3.14 µM (≈ 1.56 µg/mL) | 3.90 | 6.3 µM (≈ 3.13 µg/mL) |  | 
CCN(CC)C(=O)C1CCCN(c2c(F)cc3c(=O)c(C(=O)O)cn(C4CC4)c3c2OC)C1 (centres undefined) | 1.69 µM (≈ 0.777 µg/mL) | 3.87 | 0.85 µM (≈ 0.391 µg/mL) | < 3.96 | Activity [5]: Non-toxic; Activity [6]: 0.39 mm; Activity [7]: 0.38 mm; Activity [8]: Non-toxic; Activity [9]: 0.36 mm; Activity [10]: 0.39 mm; Activity [11]: Non-toxic; Activity [12]: Non-toxic; Activity [13]: 0.37 mm
COc1c(N2CCN(C(=O)c3ccco3)CC2)c(F)c([N+](=O)[O-])c2c(=O)c(C(=O)O)cn(C3CC3)c12 | 6.25 µM (≈ 3.13 µg/mL) |  | 12.5 µM (≈ 6.25 µg/mL) |  | 
COc1c(N2CCN(Cc3ccc4c(c3)OCO4)CC2)c(F)cc2c(=O)c(C(=O)O)cn(C3CC3)c12 | 1.57 µM (≈ 0.778 µg/mL) | 3.90 | 3.15 µM (≈ 1.56 µg/mL) | < 4.00 | 
COc1c(N2CCc3ccccc3C2C(=O)NC(C)(C)C)c(F)c([N+](=O)[O-])c2c(=O)c(C(=O)O)cn(C3CC3)c12 (centres undefined) | 1.41 µM (≈ 0.779 µg/mL) | 3.95 | 2.82 µM (≈ 1.56 µg/mL) | < 4.04 | 
COc1c(N2CCC3(CC2)OCCO3)c(F)cc2c(=O)c(C(=O)O)cn(C3CC3)c12 | 0.93 µM (≈ 0.389 µg/mL) | 3.83 | 1.86 µM (≈ 0.778 µg/mL) | < 3.92 | Activity [14]: 6.41; Activity [15]: 6.12
COc1c(N2CCN(C(c3ccccc3)c3ccc(Cl)cc3)CC2)c(F)c([N+](=O)[O-])c2c(=O)c(C(=O)O)cn(C3CC3)c12 (centres undefined) | 1.28 µM (≈ 0.777 µg/mL) | 3.99 | 10.3 µM (≈ 6.25 µg/mL) |  | 
COc1c(N2CCN(C(=O)C3COc4ccccc4O3)CC2)c(F)cc2c(=O)c(C(=O)O)cn(C3CC3)c12 (centres undefined) | 1.49 µM (≈ 0.78 µg/mL) | 3.92 | 1.49 µM (≈ 0.78 µg/mL) | 4.24 | Activity [5]: Non-toxic; Activity [6]: 0.33 mm; Activity [7]: 0.31 mm; Activity [8]: Non-toxic; Activity [9]: 0.32 mm; Activity [10]: 0.32 mm; Activity [11]: Non-toxic; Activity [16]: Non-toxic; Activity [12]: Non-toxic; Activity [13]: 0.33 mm
COc1c(N2CCN(C(=O)c3ccco3)CC2)c(F)cc2c(=O)c(C(=O)O)cn(C3CC3)c12 | 13.7 µM (≈ 6.25 µg/mL) |  | 13.7 µM (≈ 6.25 µg/mL) |  | 
COc1ccc(CC2C3=C(CCCC3)CCN2c2c(F)c(N)c3c(=O)c(C(=O)O)cn(C4CC4)c3c2OC)cc1 (centres undefined) | 2.85 µM (≈ 1.56 µg/mL) | 3.94 | 5.72 µM (≈ 3.13 µg/mL) |  | 
COc1c(N2CCn3cc(C(=O)O)nc3C2)c(F)c([N+](=O)[O-])c2c(=O)c(C(=O)O)cn(C3CC3)c12 | 3.12 µM (≈ 1.52 µg/mL) | 3.89 | 6.42 µM (≈ 3.13 µg/mL) |  | 
COc1c(N2CCC(n3c(=O)[nH]c4cc(Cl)ccc43)CC2)c(F)c([N+](=O)[O-])c2c(=O)c(C(=O)O)cn(C3CC3)c12 | 5.47 µM (≈ 3.13 µg/mL) |  | 10.9 µM (≈ 6.25 µg/mL) |  | 
COc1c(N2CCN(C(c3ccccc3)c3ccc(Cl)cc3)CC2)c(F)cc2c(=O)c(C(=O)O)cn(C3CC3)c12 (centres undefined) | 11.1 µM (≈ 6.25 µg/mL) |  | 44.5 µM (≈ 25 µg/mL) |  | 
COc1c(N2CCC(n3c(=O)[nH]c4cc(Cl)ccc43)CC2)c(F)cc2c(=O)c(C(=O)O)cn(C3CC3)c12 | 5.94 µM (≈ 3.13 µg/mL) |  | 5.94 µM (≈ 3.13 µg/mL) |  | 
COc1c(N2CCN(Cc3ccc4c(c3)OCO4)CC2)c(F)c(N)c2c(=O)c(C(=O)O)cn(C3CC3)c12 | 3.06 µM (≈ 1.56 µg/mL) |  | 6.13 µM (≈ 3.13 µg/mL) |  | 
CCN(CC)C(=O)C1CCCN(c2c(F)c([N+](=O)[O-])c3c(=O)c(C(=O)O)cn(C4CC4)c3c2OC)C1 (centres undefined) | 1.55 µM (≈ 0.782 µg/mL) | 3.91 | 12.4 µM (≈ 6.25 µg/mL) |  | 
COc1c(N2CCC(O)(c3ccc(Cl)cc3)CC2)c(F)c([N+](=O)[O-])c2c(=O)c(C(=O)O)cn(C3CC3)c12 | 5.88 µM (≈ 3.13 µg/mL) |  | 11.8 µM (≈ 6.25 µg/mL) |  | 
COc1ccc(CC2C3=C(CCCC3)CCN2c2c(F)cc3c(=O)c(C(=O)O)cn(C4CC4)c3c2OC)cc1 (centres undefined) | 1.46 µM (≈ 0.778 µg/mL) | 3.93 | 2.93 µM (≈ 1.56 µg/mL) | 4.12 | 
